Experimental data published in ChEMBL document CHEMBL3351702, “Design, synthesis and characterization of fluoro substituted novel pyrazolylpyrazolines scaffold and their pharmacological screening” (Eur J Med Chem, 2014).
In brackets after ≈: the same amount, converted by molar mass.

How the values were obtained:
Escherichia coli = assay: Antimicrobial activity against Escherichia coli MTCC 443 assessed as absence of visible growth after 24 to 48 hrs by broth micro dilution method; format: functional
Streptococcus pneumoniae = assay: Antimicrobial activity against Streptococcus pneumoniae MTCC 1936 assessed as absence of visible growth after 24 to 48 hrs by broth micro dilution method; format: functional
Salmonella typhi = assay: Antimicrobial activity against Salmonella typhi MTCC 98 assessed as absence of visible growth after 24 to 48 hrs by broth micro dilution method; format: functional, Salmonella enterica subsp. enterica serovar Typhi; details: Salmonella enterica
Vibrio cholerae = assay: Antimicrobial activity against Vibrio cholerae MTCC 3906 assessed as absence of visible growth after 24 to 48 hrs by broth micro dilution method; format: functional
[1] = tested on: Mycobacterium tuberculosis; assay: Antituberculosis activity against Mycobacterium tuberculosis H37Rv assessed as inhibition of colony formation at 250 ug/ml after 4 weeks of incubation; format: functional; details: 672 h
Bacillus subtilis = assay: Antimicrobial activity against Bacillus subtilis MTCC 441 assessed as absence of visible growth after 24 to 48 hrs by broth micro dilution method; format: functional
Aspergillus fumigatus = assay: Antimicrobial activity against Aspergillus fumigatus MTCC 3008 assessed as absence of visible growth after 24 to 48 hrs by broth micro dilution method; format: functional
How it was run: (§1)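 Fungal broth microdilution following NCCLS, in Sabouraud dextrose broth, with compounds diluted from DMSO and inoculum adjusted to 10⁸ CFU/mL by turbidity. Growth read at 24 and 48 h. MIC is the highest dilution preventing turbidity after spot subculture. Griseofulvin and nystatin were the references.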

Clostridium tetani = assay: Antimicrobial activity against Clostridium tetani MTCC 449 assessed as absence of visible growth after 24 to 48 hrs by broth micro dilution method; format: functional
Plasmodium falciparum = assay: Antimalarial activity against chloroquine ane quinine-sensitive ring stage of Plasmodium falciparum assessed as inhibition of parasite growth after 48 hrs; format: functional, organism-based
How it was run: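 P. falciparum field strain from a Surat hospital, cultured by a modified Trager–Jensen method and synchronized with 5% D-sorbitol at ring stage. Rings at 1–2% parasitaemia and 2.5% haematocrit in hypoxanthine-free RPMI-1640 with 10% human plasma. Exposed to 7 concentrations, diluted from DMSO stocks, for one 48 h cycle at 37 °C. Growth inhibition % measured; IC50 by interpolation; duplicate runs, mean reported.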

Candida albicans = assay: Antimicrobial activity against Candida albicans MTCC 227 assessed as absence of visible growth after 24 to 48 hrs by broth micro dilution method; format: functional; how it was run: as §1

Molecule | MIC (Escherichia coli) [µg/mL] | MIC (Streptococcus pneumoniae) [µg/mL] | MIC (Salmonella typhi) [µg/mL] | MIC (Vibrio cholerae) [µg/mL] | inhibition at 250 µg/mL [1] [%] | MIC (Bacillus subtilis) [µg/mL] | MIC (Aspergillus fumigatus) [µg/mL] | MIC (Clostridium tetani) [µg/mL] | IC50 (Plasmodium falciparum) [µg/mL] | MIC (Candida albicans) [µg/mL]
O=C(O)c1cn(C2CC2)c2cc(N3CCNCC3)c(F)cc2c1=O [CIPROFLOXACIN] | 25 (≈ 75.4 µM) | 25 (≈ 75.4 µM) | 25 (≈ 75.4 µM) | 25 (≈ 75.4 µM) | – | – | – | – | – | –
CO[C@H]1/C=C/O[C@@]2(C)Oc3c(C)c(O)c4c(O)c(c(/C=N/N5CCN(C)CC5)c(O)c4c3C2=O)NC(=O)/C(C)=C\C=C\[C@H](C)[C@H](O)[C@@H](C)[C@@H](O)[C@@H](C)[C@H](OC(C)=O)[C@@H]1C [RIFAMPIN] | – | – | – | – | 98 | – | – | – | – | –
COc1ccc(N2N=C(c3ccc(F)cc3)CC2c2c(C)nn(-c3ccccc3)c2Oc2ccc(F)cc2)cc1 (stereo not drawn) | 500 (≈ 932 µM) | 125 (≈ 233 µM) | 500 (≈ 932 µM) | 100 (≈ 186 µM) | 74 | 62.5 (≈ 116 µM) | 250 (≈ 466 µM) | 200 (≈ 373 µM) | 0.25 (≈ 0.466 µM) | 500 (≈ 932 µM)
C=C[C@H]1CN2CC[C@H]1C[C@H]2[C@H](O)c1ccnc2ccc(OC)cc12 [QUININE] | – | – | – | – | – | – | – | – | 0.268 (≈ 0.826 µM) | –
Cc1nn(-c2ccccc2)c(Oc2cccc(C(F)(F)F)c2)c1C1CC(c2ccc(F)cc2)=NN1c1ccc(Br)cc1 (stereo not drawn) | 250 (≈ 393 µM) | 500 (≈ 787 µM) | 200 (≈ 315 µM) | 250 (≈ 393 µM) | 91 | 250 (≈ 393 µM) | 500 (≈ 787 µM) | 250 (≈ 393 µM) | 1.46 (≈ 2.3 µM) | 1000 (≈ 1570 µM)
COc1ccc(N2N=C(c3ccc(F)cc3)CC2c2c(C)nn(-c3ccccc3)c2Oc2ccccc2F)cc1 (stereo not drawn) | 500 (≈ 932 µM) | 500 (≈ 932 µM) | 500 (≈ 932 µM) | 500 (≈ 932 µM) | 22 | 100 (≈ 186 µM) | 250 (≈ 466 µM) | 500 (≈ 932 µM) | 0.65 (≈ 1.21 µM) | 500 (≈ 932 µM)
CCn1cc(C(=O)O)c(=O)c2cc(F)c(N3CCNCC3)cc21 [NORFLOXACIN] | 10 (≈ 31.3 µM) | 10 (≈ 31.3 µM) | 10 (≈ 31.3 µM) | 10 (≈ 31.3 µM) | – | 100 (≈ 313 µM) | – | 50 (≈ 157 µM) | – | –
COc1ccc(N2N=C(c3ccc(F)cc3)CC2c2c(C)nn(-c3ccccc3)c2Oc2cccc(F)c2)cc1 (stereo not drawn) | 500 (≈ 932 µM) | 100 (≈ 186 µM) | 500 (≈ 932 µM) | 200 (≈ 373 µM) | 56 | 200 (≈ 373 µM) | > 1000 | 200 (≈ 373 µM) | 0.57 (≈ 1.06 µM) | 1000 (≈ 1860 µM)
Cc1nn(-c2ccccc2)c(Oc2ccccc2F)c1C1CC(c2ccc(F)cc2)=NN1c1ccc(Br)cc1 (stereo not drawn) | 100 (≈ 171 µM) | 250 (≈ 427 µM) | 200 (≈ 342 µM) | 500 (≈ 854 µM) | 94 | 200 (≈ 342 µM) | 1000 (≈ 1710 µM) | 500 (≈ 854 µM) | 0.088 (≈ 0.15 µM) | 250 (≈ 427 µM)
COc1ccc(N2N=C(c3ccc(F)cc3)CC2c2c(C)nn(-c3ccccc3)c2Oc2cccc(C(F)(F)F)c2)cc1 (stereo not drawn) | 100 (≈ 170 µM) | 200 (≈ 341 µM) | 100 (≈ 170 µM) | 250 (≈ 426 µM) | 52 | 100 (≈ 170 µM) | 500 (≈ 852 µM) | 200 (≈ 341 µM) | 0.3 (≈ 0.511 µM) | 250 (≈ 426 µM)
Cc1nn(-c2ccccc2)c(Oc2ccccc2F)c1C1CC(c2ccc(F)cc2)=NN1c1ccc(F)cc1 (stereo not drawn) | 200 (≈ 381 µM) | 250 (≈ 477 µM) | 250 (≈ 477 µM) | 250 (≈ 477 µM) | 10 | 500 (≈ 953 µM) | 100 (≈ 191 µM) | 250 (≈ 477 µM) | 0.025 (≈ 0.0477 µM) | 1000 (≈ 1910 µM)
O=C(N[C@H](CO)[C@H](O)c1ccc([N+](=O)[O-])cc1)C(Cl)Cl [CHLORAMPHENICOL] | 50 (≈ 155 µM) | 50 (≈ 155 µM) | 50 (≈ 155 µM) | 50 (≈ 155 µM) | – | 50 (≈ 155 µM) | – | 50 (≈ 155 µM) | – | –
NYSTATIN | – | – | – | – | – | – | 100 | – | – | 100
Cc1nn(-c2ccccc2)c(Oc2ccc(F)cc2)c1C1CC(c2ccc(F)cc2)=NN1c1ccc(F)cc1 (stereo not drawn) | 500 (≈ 953 µM) | 100 (≈ 191 µM) | 250 (≈ 477 µM) | 200 (≈ 381 µM) | 40 | 500 (≈ 953 µM) | > 1000 | 250 (≈ 477 µM) | 0.022 (≈ 0.0419 µM) | 200 (≈ 381 µM)
COC1=CC(=O)C[C@@H](C)[C@]12Oc1c(Cl)c(OC)cc(OC)c1C2=O [GRISEOFULVIN] | – | – | – | – | – | – | 100 (≈ 283 µM) | – | – | 500 (≈ 1420 µM)
Cc1nn(-c2ccccc2)c(Oc2cccc(F)c2)c1C1CC(c2ccc(F)cc2)=NN1c1ccc(Br)cc1 (stereo not drawn) | 500 (≈ 854 µM) | 500 (≈ 854 µM) | 200 (≈ 342 µM) | 125 (≈ 214 µM) | 56 | 250 (≈ 427 µM) | > 1000 | 250 (≈ 427 µM) | 0.06 (≈ 0.102 µM) | 250 (≈ 427 µM)
CC1(C)S[C@@H]2[C@H](NC(=O)[C@H](N)c3ccccc3)C(=O)N2[C@H]1C(=O)O [AMPICILLIN] | 100 (≈ 286 µM) | 100 (≈ 286 µM) | 100 (≈ 286 µM) | 100 (≈ 286 µM) | – | 250 (≈ 715 µM) | – | 250 (≈ 715 µM) | – | –
Cc1nn(-c2ccccc2)c(Oc2ccc(F)cc2)c1C1CC(c2ccc(F)cc2)=NN1c1ccc(Br)cc1 (stereo not drawn) | 200 (≈ 342 µM) | 500 (≈ 854 µM) | 200 (≈ 342 µM) | 500 (≈ 854 µM) | 96 | 500 (≈ 854 µM) | > 1000 | 125 (≈ 214 µM) | 0.025 (≈ 0.0427 µM) | 500 (≈ 854 µM)
